Data: ChEMBL document CHEMBL1125542, “Dihydropyrimidine calcium channel blockers. 4. Basic 3-substituted-4-aryl-1,4-dihydropyrimidine-5-carboxylic acid esters. Potent antihypertensive agents” (J Med Chem, 1992)

Species on record: Oryctolagus cuniculus
Assay: In vitro inhibition of potassium-contracted rabbit aorta strips
Format: functional
How it was run: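 Rabbit thoracic aorta strips contracted with potassium chloride (100 mM) in the presence of calcium. IC50 is the drug concentration giving 50% relaxation, reported with 95% confidence intervals.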
CC1=C(C(=O)OC(C)C)C(c2ccccc2C(F)(F)F)N(C(=O)OC2CCCN(Cc3ccccc3)C2)C(=O)N1 (configuration not stated) gave an IC50 of 130 nM. CC1=C(C(=O)OC(C)C)C(c2cccc([N+](=O)[O-])c2)N(CCCN(C)Cc2ccccc2)C(S)=N1 (configuration not stated) showed an IC50 of 72 nM. With CC1=NC(=S)N(C(=O)OC2CCN(Cc3ccccc3)CC2)C(c2cccc([N+](=O)[O-])c2)/C1=C(\O)OC(C)C (configuration not stated) the IC50 was 4 nM. CC1=NC(=S)N(C(=O)OC2CCN(Cc3ccccc3)CC2)C(c2ccccc2C(F)(F)F)/C1=C(\O)OC(C)C (configuration not stated) was tested, and the IC50 was 5 nM. With CCO/C(O)=C1\C(C)=NC(=S)N(C(=O)OCCN(C)Cc2ccccc2)C1c1cccc([N+](=O)[O-])c1 (configuration not stated) the IC50 was 29 nM. Work on CCOC(=O)N1C(=S)N=C(C)/C(=C(/O)OCCN(C)Cc2ccccc2)C1c1cccc([N+](=O)[O-])c1 (configuration not stated) yielded an IC50 of 34 nM. Molecule CC1=C(C(=O)OC(C)C)C(c2ccccc2[N+](=O)[O-])N(C(=O)OC2CCN(Cc3ccccc3)CC2)C(=O)N1 (configuration not stated) has an IC50 of 8 nM. CC1=C(C(=O)OC(C)C)C(c2cccc([N+](=O)[O-])c2)N(C(=O)O[C@H](C)CN(C)Cc2ccccc2)C(=O)N1 (some centres not stated) showed an IC50 of 64 nM. With CC1=C(C(=O)OC(C)C)C(c2ccccc2C(F)(F)F)N(C(=O)O[C@@H]2CCN(Cc3ccccc3)C2)C(=O)N1 (some centres not stated) the IC50 was 360 nM. Molecule CC1=NC(=S)N(C(=O)OC2CCN(Cc3ccccc3)CC2)C(c2ccccc2[N+](=O)[O-])/C1=C(\O)OC(C)C (configuration not stated) has an IC50 of 2 nM. In the case of CCO/C(O)=C1\C(C)=NC(=S)N(C(=O)OC(C)C)C1c1ccccc1C(F)(F)F (configuration not stated), the IC50 is reported as 50 nM. Molecule CC1=NC(=S)N(C(=O)OC2CCN(Cc3ccc(F)cc3)CC2)[C@@H](c2ccccc2C(F)(F)F)/C1=C(\O)OC(C)C has an IC50 greater than 1000 nM. CC1=C(C(=O)OCC(C)C)C(c2ccccc2C(F)(F)F)N(C(=O)OC2CCN(Cc3ccccc3)CC2)C(=O)N1 (configuration not stated) was tested, and the IC50 was 98 nM. For CCOC(=O)N1C(=S)N=C(C)/C(=C(/O)OCCN(C)Cc2ccccc2)C1c1ccccc1C(F)(F)F (configuration not stated), the IC50 was 22 nM. CC1=C(C(=O)OC(C)C)C(c2cccc([N+](=O)[O-])c2)N(C(=O)OC2CCN(Cc3ccccc3)CC2)C(=O)N1 (configuration not stated) showed an IC50 of 12 nM. Molecule CCO/C(O)=C1\C(C)=NC(=S)N(C(=O)OC2CCN(Cc3ccccc3)CC2)C1c1ccccc1C(F)(F)F (configuration not stated) has an IC50 of 9 nM. In the case of CC1=C(C(=O)OC(C)C)C(c2ccccc2C(F)(F)F)N(CCC2CCN(Cc3ccccc3)CC2)C(S)=N1 (configuration not stated), the IC50 is reported as 120 nM. In the case of CC1=C(C(=O)OC(C)C)C(c2ccccc2C(F)(F)F)N(C(=O)OC2CCN(Cc3ccc(Cl)cc3)CC2)C(=O)N1 (configuration not stated), the IC50 is reported as 55 nM. CC1=C(C(=O)OC(C)C)C(c2ccccc2C(F)(F)F)N(C(=O)OC2CCN(Cc3ccccc3)CC2)C(=O)N1 (configuration not stated) gave an IC50 of 50 nM. CC1=C(C(=O)OC(C)C)C(c2ccccc2C(F)(F)F)N(C(=O)O[C@H]2CCN(Cc3ccccc3)C2)C(=O)N1 (some centres not stated) gave an IC50 of 790 nM. CCO/C(O)=C1\C(C)=NC(=S)N(C(=O)O[C@H]2CCN(Cc3ccccc3)C2)C1c1ccccc1C(F)(F)F (some centres not stated) was tested, and the IC50 was 2 nM. With CCO/C(O)=C1\C(C)=NC(=S)N(C(=O)OCCN(C)Cc2ccccc2)C1c1ccccc1C(F)(F)F (configuration not stated) the IC50 was 23 nM. CC1=NC(=S)N(C(=O)OC2CCN(Cc3ccccc3)CC2)C(c2ccccc2Cl)/C1=C(\O)OC(C)C (configuration not stated) was tested, and the IC50 was 5 nM. Molecule CC1=NC(=S)N(C(=O)OC2CCN(Cc3ccc(F)cc3)CC2)[C@H](c2ccccc2C(F)(F)F)/C1=C(\O)OC(C)C has an IC50 of 15 nM. Molecule CC1=NC(=S)N(C(=O)OC2CCN(Cc3ccc(F)cc3)CC2)C(c2ccccc2C(F)(F)F)/C1=C(\O)OC(C)C (configuration not stated) has an IC50 of 7 nM. Molecule CCCN1C(S)=NC(C)=C(C(=O)OC2CCN(Cc3ccccc3)CC2)C1c1ccccc1C(F)(F)F (configuration not stated) has an IC50 greater than 1000 nM. Molecule CCOC(=O)N1C(=S)N=C(C)/C(=C(/O)OCC)C1c1cccc([N+](=O)[O-])c1 (configuration not stated) has an IC50 of 17 nM. Molecule CC1=C(C(=O)OC(C)C)C(c2cccc([N+](=O)[O-])c2)N(C(=O)O[C@@H](C)CN(C)Cc2ccccc2)C(=O)N1 (some centres not stated) has an IC50 of 57 nM. Molecule CCOC(=O)C1=C(C)N=C(S)NC1c1cccc([N+](=O)[O-])c1 (configuration not stated) has an IC50 greater than 1000 nM. In the case of CCOC(=O)N1C(=S)N=C(C)/C(=C(/O)OCC)C1c1ccccc1C(F)(F)F (configuration not stated), the IC50 is reported as 41 nM. CCOC(=O)C1=C(COCCN)NC(C)=C(C(=O)OC)C1c1ccccc1Cl (configuration not stated) [AMLODIPINE] showed an IC50 of 3 nM.

Species on record: Oryctolagus cuniculus
Assay: In vitro evaluation for the inhibition of potassium-contracted rabbit aorta strips by vasorelaxant assay.
Format: functional
How it was run: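 Rabbit thoracic aorta strips contracted with potassium chloride (100 mM) in the presence of calcium. IC50 taken as the drug concentration giving 50% relaxation of the contraction, reported with 95% confidence intervals.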
Work on COC(=O)C1=C(C)NC(C)=C(C(=O)OC)C1c1ccccc1[N+](=O)[O-] [NIFEDIPINE] yielded an IC50 of 2 nM.
